Experimental data from ChEMBL document CHEMBL1136581, “Synthesis of dopamine transporter selective 3-[2-(diarylmethoxyethylidene)]-8-alkylaryl-8-azabicyclo[3.2.1]octanes” (Bioorg Med Chem Lett, 2003).

Key:
[1] = target: Sodium-dependent serotonin transporter (Rattus norvegicus, UniProt P31652); assay: Binding affinity at serotonin transporter from rat caudate-putamen tissue by [3H]WIN-35428 displacement.; format: tissue-based
In short: (§1)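 Compounds were tested as oxalate salts. Ki values are the mean ± SEM of three experiments, each run in triplicate.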

[2] = target: Monoamine transporters; serotonin & dopamine (Rattus norvegicus) (UniProt P31652+P23977); assay: Binding affinity towards serotonin transporter compared to dopamine transporter.; format: protein assay
Chain of Monoamine transporters; serotonin & dopamine (Rattus norvegicus) (P23977 whole entry, looked up): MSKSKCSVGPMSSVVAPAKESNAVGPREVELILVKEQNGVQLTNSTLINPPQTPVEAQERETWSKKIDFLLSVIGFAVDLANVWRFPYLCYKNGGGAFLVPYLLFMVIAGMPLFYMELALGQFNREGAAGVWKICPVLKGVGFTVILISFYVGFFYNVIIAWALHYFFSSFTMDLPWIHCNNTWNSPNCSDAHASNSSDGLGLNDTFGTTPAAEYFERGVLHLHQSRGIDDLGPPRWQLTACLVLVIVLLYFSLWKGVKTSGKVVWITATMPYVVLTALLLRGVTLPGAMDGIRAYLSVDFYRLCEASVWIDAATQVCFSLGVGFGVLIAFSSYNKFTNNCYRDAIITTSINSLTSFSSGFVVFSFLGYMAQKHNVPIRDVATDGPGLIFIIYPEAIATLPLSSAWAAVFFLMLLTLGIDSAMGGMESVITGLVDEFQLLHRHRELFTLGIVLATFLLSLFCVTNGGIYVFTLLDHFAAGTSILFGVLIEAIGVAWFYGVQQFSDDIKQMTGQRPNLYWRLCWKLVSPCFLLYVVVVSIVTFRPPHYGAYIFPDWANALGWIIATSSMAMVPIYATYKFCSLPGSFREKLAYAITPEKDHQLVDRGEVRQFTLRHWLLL
Chain of Monoamine transporters; serotonin & dopamine (Rattus norvegicus) (P31652 whole entry, looked up): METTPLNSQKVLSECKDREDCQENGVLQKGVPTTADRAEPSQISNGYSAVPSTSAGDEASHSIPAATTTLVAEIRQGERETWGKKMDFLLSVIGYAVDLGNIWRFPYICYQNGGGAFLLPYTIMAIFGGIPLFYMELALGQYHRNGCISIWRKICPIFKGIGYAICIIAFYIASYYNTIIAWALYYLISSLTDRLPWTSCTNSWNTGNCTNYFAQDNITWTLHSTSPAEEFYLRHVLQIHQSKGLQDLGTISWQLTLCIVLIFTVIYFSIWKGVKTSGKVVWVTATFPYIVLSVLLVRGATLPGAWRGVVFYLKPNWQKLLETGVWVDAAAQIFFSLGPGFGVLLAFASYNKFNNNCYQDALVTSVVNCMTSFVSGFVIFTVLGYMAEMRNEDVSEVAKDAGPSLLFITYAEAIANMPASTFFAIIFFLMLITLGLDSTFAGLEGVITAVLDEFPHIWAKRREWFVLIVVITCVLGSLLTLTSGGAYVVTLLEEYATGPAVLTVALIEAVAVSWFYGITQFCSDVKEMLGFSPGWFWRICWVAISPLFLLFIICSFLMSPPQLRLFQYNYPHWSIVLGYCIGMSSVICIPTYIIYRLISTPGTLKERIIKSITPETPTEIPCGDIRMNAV

[3] = target: Sodium-dependent dopamine transporter (Rattus norvegicus, UniProt P23977); assay: Binding affinity at dopamine transporter from rat caudate-putamen tissue by [3H]WIN-35428 displacement.; in short: as §1
Chain of Sodium-dependent dopamine transporter (P23977 whole entry): as the sequence (P23977 whole entry, looked up) above

Chain of Sodium-dependent serotonin transporter (P31652 whole entry): as the sequence (P31652 whole entry, looked up) above

Row | SMILES | Ki [1] | Ratio [2] | Ki [3]
1 | Fc1ccc(C(OCC=C2CC3CCC(C2)N3Cc2ccccc2)c2ccc(F)cc2)cc1 | 2220 nM | 281 | –
2 | Clc1ccc(C(OCCC2CC3CCC(C2)N3CCCc2ccccc2)c2ccccc2)cc1 (configuration not stated) | 374 nM | 12 | 30 nM
3 | CN1C2CCC1CC(CCOC(c1ccc(F)cc1)c1ccc(F)cc1)C2 (configuration not stated) | 2470 nM | 80 | 31 nM
4 | c1ccc(CCCN2[C@@H]3CC[C@H]2C[C@@H](CCOC(c2ccccc2)c2ccccc2)C3)cc1 | 750 nM | 42 | 18 nM
5 | C(COC(c1ccccc1)c1ccccc1)=C1CC2CCC(C1)N2Cc1ccccc1 | 5420 nM | 113 | 48 nM
6 | Fc1ccc(C(OCC[C@H]2C[C@H]3CC[C@@H](C2)N3CCCc2ccccc2)c2ccc(F)cc2)cc1 | 175 nM | – | 7.4 nM
7 | Clc1ccc(C(OCCC2CC3CCC(C2)N3CCCc2ccccc2)c2ccc(Cl)cc2)cc1 (configuration not stated) | 177 nM | 4 | 50 nM
8 | CN1[C@@H]2CC[C@H]1C[C@@H](CCOC(c1ccccc1)c1ccccc1)C2 | 14100 nM | 243 | 58 nM
9 | Clc1ccc(C(OCCC2CC3CCC(C2)N3Cc2ccccc2)c2ccccc2)cc1 (configuration not stated) | 1940 nM | 24 | 82 nM
10 | Clc1ccc(C(OCCC2CC3CCC(C2)N3Cc2ccccc2)c2ccc(Cl)cc2)cc1 (configuration not stated) | 822 nM | 9 | 91 nM
11 | Oc1ccc(CN2C3CCC2CC(CCOC(c2ccc(F)cc2)c2ccc(F)cc2)C3)cc1 (configuration not stated) | 809 nM | 27 | 30 nM
12 | Fc1ccc(C(OCC=C2CC3CCC(C2)N3CCCc2ccccc2)c2ccc(F)cc2)cc1 | 562 nM | 152 | 3.7 nM
13 | Oc1cccc(CN2C3CCC2CC(CCOC(c2ccc(F)cc2)c2ccc(F)cc2)C3)c1 (configuration not stated) | 651 nM | 33 | 20 nM
14 | Fc1ccc(C(OCCC2CC3CCC(C2)N3Cc2ccccc2)c2ccc(F)cc2)cc1 (configuration not stated) | 1430 nM | 251 | 5.7 nM
15 | CN1C2CCC1CC(CCOC(c1ccccc1)c1ccc(Cl)cc1)C2 (configuration not stated) | 3430 nM | 71 | –
16 | c1ccc(CN2C3CCC2CC(CCOC(c2ccccc2)c2ccccc2)C3)cc1 (configuration not stated) | 4780 nM | 48 | –
17 | CN1C2CCC1CC(CCOC(c1ccc(Cl)cc1)c1ccc(Cl)cc1)C2 (configuration not stated) | 1160 nM | 64 | 18 nM
